From article PMC9313898 (Journal of Thrombosis and Haemostasis, 2022)
“Also recorded” adds a separate entry of the source.

Legend:
[1] = system: New Zealand White rabbits; assay: Ear bleeding time in the arterial FeCl2-injury rabbit model; format: in vivo
[2] = system: New Zealand White rabbits; assay: Arterial thrombosis; format: in vivo; details: rabbit carotid artery FeCl2
[3] = system: APTT in rabbit plasma; assay: Ex vivo APTT in the rabbit liver-injury model
[4] = system: New Zealand White rabbits; assay: Rabbit liver-injury bleeding model; format: in vivo
How it was run: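 Male New Zealand White rabbits (2.5–3.3 kg) were anaesthetised with ketamine/xylazine and kept at 37°C. A 1 × 1 cm triangular wedge was cut from the liver edge. Pre‑weighed swabs were applied at 30‑s intervals for up to 30 min to give bleeding time and blood loss.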

[5] = system: PT in rabbit plasma; assay: Ex vivo PT in the rabbit liver-injury model
[6] = system: New Zealand White rabbits; assay: Gum bleeding time in rabbits; format: in vivo; details: rabbit; intravenous asundexian
How it was run: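 Male New Zealand White rabbits (2.7–3.0 kg) were under ketamine/xylazine anaesthesia during the arterial FeCl₂‑injury thrombosis experiment. Test compound was given i.v., alone or with aspirin plus ticagrelor. Ear bleeding time and, by an equivalent technique, gum‑mucosa bleeding time were recorded as the time at which bleeding stopped.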

[7] = system: APTT in rabbit plasma; assay: APTT clotting time in rabbit plasma; format: biochemical; details: mean, n = 2–9
How it was run: (§1)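 Plasma came from untreated donor animals, collected into citrate, centrifuged at 2500 ×g for 20 min at 4°C, and stored at −20°C. Plasma was incubated with test compound (0–37.5 µM) for 3 min at 37°C, then with kaolin/cephalin APTT reagent for 3 min. Clotting was started with 0.025 M CaCl₂ and timed on an automated coagulometer. EC₁₅₀ is the concentration giving a 1.5‑fold APTT increase.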

[8] = system: APTT in plasma of monkeys; assay: APTT clotting time in monkey plasma; format: biochemical
[9] = system: New Zealand White rabbits; assay: Arterio-venous shunt model in rabbits, prevention protocol; format: in vivo; details: rabbit AV shunt; for Thrombus weight: mean (± SEM), control 14.8 (± 2) mg
How it was run: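 Male New Zealand White rabbits (2.7–3.0 kg) were anaesthetised with ketamine/xylazine (i.m. bolus, then ear‑vein infusion). A shunt joined the right carotid artery to the left jugular vein through a 4 cm polyethylene tube holding a 6 cm nylon‑wire loop. An i.v. bolus (0.3, 1 or 3 mg/kg) was given 10 min before opening. After 15 min the wire and thrombus were removed and weighed.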

[10] = system: PT in human plasma; assay: Prothrombin time in human plasma; format: biochemical; details: 0–37.5 µM
How it was run: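 Human citrated plasma (pooled volunteer plasma or purchased) was incubated with test compound (0–37.5 µM) for 3 min at 37°C. It was then mixed with thromboplastin, and clotting time was measured at 37°C on an automated coagulometer.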

[11] = system: APTT in dog plasma; assay: APTT clotting time in dog plasma; format: biochemical; details: mean, n = 2–9
How it was run: as §1

[12] = system: APTT in guinea pig plasma; assay: APTT clotting time in guinea pig plasma; format: biochemical; details: mean, n = 2–9
How it was run: as §1

[13] = system: New Zealand White rabbits; assay: Ear bleeding time in the venous FeCl2-injury rabbit model; format: in vivo; details: asundexian 0.6, 2, or 6 mg/kg iv, any dose group
How it was run: (§2)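 Male New Zealand White rabbits (2.7–3.0 kg) were anaesthetised with ketamine/xylazine, with the femoral artery and vein cannulated. Thirty min after i.v. dosing, the jugular vein was exposed to FeCl₂ (13% in 100 µl water) on filter paper for 5 min. After a further 30 min the injured vein was excised and the thrombus weighed. Ear bleeding time was recorded as the time bleeding stopped.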

[14] = system: APTT in pig plasma; assay: APTT clotting time in pig plasma; format: biochemical; details: mean, n = 2–9
How it was run: as §1

[15] = biological target: T1, FXIa (Oryctolagus cuniculus, UniProt G1SSQ6); assay: Ex vivo FXIa inhibition in the arterial FeCl2-injury rabbit model; details: mean (± SD) vs control group
T1 sequence (G1SSQ6 19-624): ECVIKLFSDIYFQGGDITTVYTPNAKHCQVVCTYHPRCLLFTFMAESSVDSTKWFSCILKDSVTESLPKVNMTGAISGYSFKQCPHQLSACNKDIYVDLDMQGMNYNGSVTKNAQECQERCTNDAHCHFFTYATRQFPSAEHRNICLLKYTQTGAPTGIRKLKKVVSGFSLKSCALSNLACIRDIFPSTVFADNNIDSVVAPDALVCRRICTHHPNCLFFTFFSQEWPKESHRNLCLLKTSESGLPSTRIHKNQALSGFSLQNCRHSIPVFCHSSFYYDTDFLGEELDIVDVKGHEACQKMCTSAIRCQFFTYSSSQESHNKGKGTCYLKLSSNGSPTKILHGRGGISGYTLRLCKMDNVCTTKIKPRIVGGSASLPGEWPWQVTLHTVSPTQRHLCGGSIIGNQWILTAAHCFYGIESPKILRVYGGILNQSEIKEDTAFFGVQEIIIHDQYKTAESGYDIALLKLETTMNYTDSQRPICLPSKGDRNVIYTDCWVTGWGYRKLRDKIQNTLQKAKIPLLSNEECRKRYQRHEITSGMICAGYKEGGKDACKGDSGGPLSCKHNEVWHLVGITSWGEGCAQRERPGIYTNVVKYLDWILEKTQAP
How it was run: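 Anaesthetised male New Zealand White rabbits received oral test compound in the arterial FeCl₂‑injury model. Citrated blood was drawn at the start of the thrombosis experiment, centrifuged at 2500 ×g for 10 min at 4°C, and stored at −20°C. FXIa activity was measured by kaolin/cephalin activation (3 min, 37°C), then 400 µM AMC substrate plus 5.6 µM kallikrein inhibitor. The fluorescence slope over the first 5 min was compared with controls.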

[16] = system: APTT in mouse plasma; assay: APTT clotting time in mouse plasma; format: biochemical; details: mean, n = 2–9
How it was run: as §1

[17] = biological target: T1, FXIa; assay: Ex vivo FXIa activity in the AV shunt model; details: rabbit AV shunt; preventative and interventional iv treatment
[18] = system: New Zealand White rabbits; assay: Venous thrombosis; format: in vivo; details: rabbit jugular vein FeCl2
How it was run: as §2

[19] = system: APTT in rat plasma; assay: APTT clotting time in rat plasma; format: biochemical; details: mean, n = 2–9
How it was run: as §1

[20] = system: New Zealand White rabbits; assay: Arterio-venous shunt model in rabbits, intervention protocol; format: in vivo; details: rabbit AV shunt
How it was run: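 Anaesthetised male New Zealand White rabbits (2.7–3.0 kg, ketamine/xylazine) carried a carotid‑artery to jugular‑vein shunt: a 4 cm polyethylene tube with a 6 cm nylon‑wire loop. Test compound was given as an i.v. bolus (1 or 5 mg/kg) via the femoral vein 10 min after the shunt was opened. The shunt ran 30 min, then the wire and attached thrombus were weighed.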

[21] = system: New Zealand White rabbits; assay: Ear bleeding time in the AV shunt model, prevention protocol; format: in vivo; details: rabbit AV shunt, any dose (0.3, 1, 3 mg/kg iv) or time point
[22] = cited from earlier work
[23] = apixaban 1 mg/kg iv + aspirin + ticagrelor
[24] = apixaban 3 mg/kg iv + aspirin + ticagrelor
[25] = dabigatran high dose (1 mg/kg iv)
[26] = dabigatran low dose (0.3 mg/kg iv)

## COc1ccc(-n2nc(C(N)=O)c3c2C(=O)N(c2ccc(N4CCCCC4=O)cc2)CC3)cc1 [apixaban, 1‐(4‐methoxyphenyl)‐7‐oxo‐6‐(4‐(2‐oxopiperidin‐1‐yl)phenyl)‐4,5,6,7‐tetrahydro‐1H ‐pyrazolo[3,4‐c]pyridine‐3‐carboxamide, reference compound]
[1]; [23]
  Increase of ear bleeding time vs aspirin and ticagrelor alone: 2.8 fold
[1]; [24]
  Increase of ear bleeding time vs aspirin and ticagrelor alone: 6.6 fold
[2]; [23]
  Additional reduction in thrombus weight on top of aspirin and ticagrelor: 46%
[2]; [24]
  Additional reduction in thrombus weight on top of aspirin and ticagrelor: 83%

## [H]/N=C(/N)c1ccc(NCc2nc3cc(C(=O)N(CCC(=O)O)c4ccccn4)ccc3n2C)cc1 [dabigatran, reference compound]
[3]; [25]
  APTT increase: 2.2 fold
[3]; [26]
  APTT increase: 1.4 fold
[4]; dabigatran 0.3 mg/kg iv, control mean 5.7 min (340 s)
  Increase of bleeding time vs controls: approximately 5 fold
[4]; dabigatran 1 mg/kg iv, maximum observation period 30 min
  Bleeding time: > 30 min
[5]; [25]
  PT increase: 1.7 fold
[5]; [26]
  PT increase: 1.1 fold

## CC[C@@H](C(=O)Nc1ccc(C(N)=O)c(F)c1)n1cc(OC)c(-c2cc(Cl)ccc2-n2cc(C(F)(F)F)nn2)cc1=O [asundexian]
[1]; asundexian iv + aspirin + ticagrelor
  Ear bleeding time vs aspirin and ticagrelor alone: did not further increase
[1]; oral asundexian 10 mg/kg and 30 mg/kg
  Ear bleeding time vs control: no prolongation
[1]; prophylactic intravenous asundexian 0.6-20 mg/kg
  Ear bleeding time vs control: no increase
[3]; asundexian high dose (12 mg/kg iv)
  APTT increase: 2.3 fold
[3]; asundexian low dose (6 mg/kg iv)
  APTT increase: 1.7 fold
[6]
  Gum bleeding time: no increase
[4]; asundexian 6 and 12 mg/kg iv
  Bleeding time vs controls: neither 6 nor 12 mg/kg asundexian led to any significant effect; also recorded: no significant effect
  Blood loss vs controls: neither 6 nor 12 mg/kg asundexian led to any significant effect; also recorded: no significant effect
[7]
  APTT prolongation, EC150: 1.50 µM
[8]
  Effect on APTT: prolonged
[9]; 0.3 mg/kg iv
  Thrombus weight reduction vs control: 14%
[9]; 1 mg/kg iv, P < .01
  Thrombus weight reduction vs control: 59%
[9]; 1 mg/kg iv
  Thrombus weight: 6.1 (± 0.9) mg
[9]; 3 mg/kg iv, P < .001
  Thrombus weight reduction vs control: 71%
[9]; 3 mg/kg iv
  Thrombus weight: 4.3 (± 0.5) mg
[10]
  Effect on PT: little to no effect
[11]
  APTT prolongation, EC150: 1.59 µM
[12]
  APTT prolongation, EC150: 2.13 µM
[13]
  Ear bleeding time: No ear bleeding time prolongation
[14]
  APTT prolongation, EC150: 0.51 µM
[15]; oral 10 mg/kg
  Reduction of FXIa activity ex vivo: 17% (± 22%)
[15]; oral 30 mg/kg
  Reduction of FXIa activity ex vivo: 44% (± 29%)
[16]
  APTT prolongation, EC150: >12.5 µM
[17]
  Ex vivo FXIa activity: reduced FXIa activity
[18]; asundexian 0.6 mg/kg iv
  Thrombus weight reduction vs control: 25%
[18]; asundexian 2 mg/kg iv
  Thrombus weight reduction vs control: 74%
[18]; asundexian 6 mg/kg iv
  Thrombus weight reduction vs control: 90%
[2]; asundexian 0.6 mg/kg iv bolus
  Thrombus weight reduction vs control: 25%
[2]; asundexian 2 mg/kg iv + aspirin + ticagrelor
  Additional reduction in thrombus weight on top of aspirin and ticagrelor: 32%
[2]; asundexian 6 mg/kg iv + aspirin + ticagrelor
  Additional reduction in thrombus weight on top of aspirin and ticagrelor: 70%
[2]; asundexian 12 mg/kg iv + aspirin + ticagrelor
  Additional reduction in thrombus weight on top of aspirin and ticagrelor: 98%
[2]; asundexian 20 mg/kg iv bolus
  Thrombus weight reduction vs control: 88%
[2]; oral 10 mg/kg, 2 h before, P < .05
  Thrombus weight reduction vs control: 30%
[2]; oral 30 mg/kg, 2 h before, P < .001
  Thrombus weight reduction vs control: 91%
[5]; asundexian 6 and 12 mg/kg iv
  Effect on PT: no effect
[19]
  APTT prolongation, EC150: >12.5 µM
[20]; 1 mg/kg iv, P < .05
  Thrombus weight reduction vs control: 33%
[20]; 5 mg/kg iv, P < .001
  Thrombus weight reduction vs control: 62%
[20]; 5 mg/kg iv, mean (± SEM), control 36.7 (± 3.2) mg
  Thrombus weight: 14.0 (± 3.5) mg
[21]
  Bleeding times following ear incision: not prolonged

## O=C(NC[C@H]1CN(c2ccc(N3CCOCC3=O)cc2)C(=O)O1)c1ccc(Cl)s1 [rivaroxaban, reference compound]
[1]; rivaroxaban iv bolus + infusion, significant for the higher dose
  Ear bleeding time vs control: prolonged
[2]; rivaroxaban iv 0.08 mg/kg +0.09 mg/kg/hour
  Thrombus weight reduction (mean): 51%
[2]; rivaroxaban iv 0.24 mg/kg +0.27 mg/kg/hour
  Thrombus weight reduction (mean): 77%

## Osocimab: fully human IgG1 antibody targeting coagulation factor XIa
[22]
  mean elimination half-life: 30 to 44 days

B1: abelacimab: FXI antibody, dual inhibitor of factor XI and factor XIa (antibody, chains of the INN, looked up, V domains shown)
VH: QVQLLESGGGLVQPGGSLRLSCAASGFTFSTAAMSWVRQAPGKGLEWVSGISGSGSSTYYADSVKGRFTISRDNSKNTLYLQMNSLRAEDTAVYYCARELSYLYSGYYFDYWGQGTLVTVSS
VL: QSVLTQPPSASGTPGQRVTISCSGSSSNIGSNDVSWYQQLPGTAPKLLIYKNYNRPSGVPDRFSGSKSGTSASLAISGLQSEDEADYYCSAWDQRQFDVVFGGGTKLTVL
[22]
  elimination half-life: 25 to 30 days
